How the values were obtained:
[1] = tested on: Human immunodeficiency virus 1; experiment: (§1) Antiviral activity against wild-type HIV-1 NL4-3 infected in human TZM-bl cells using virus particles harvested from 24 hrs drug-treated human CEM cells infected with virus assessed as reduction in viral infection measured after 48 hrs in TZM-bl cells by Firefly luciferase based assay; format: functional, organism-based; settings: Human immunodeficiency virus 1, NL4-3, TZM-bl
Procedure, shortened: (§2)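 Virus stocks grown by infecting 3 × 10^6 CEM cells with virus at 37 °C for 2–3 h, then RPMI with medium changes every 48 h until CPE. Infected CEM cells plated onto five-fold serial inhibitor dilutions in RPMI (top 100 μM).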

[2] = tested on: Human immunodeficiency virus 1; experiment: as §1, with “drug-resistant” for “wild-type”, “harboring Gag mutation/protease I13V/G16E/V32I/L33F/K45I/M46I/A71V/L76V/V82F/I84V mutant” for “NL4-3”; format: functional, organism-based; settings: Human immunodeficiency virus 1, TZM-bl; procedure, shortened: as §2
[3] = tested on: Human immunodeficiency virus 1; experiment: as §1, with “drug-resistant” for “wild-type”, “harboring RT mutation/protease I13V/G16E/V32I/L33F/K45I/M46I/A71V/L76V/V82F/I84V mutant” for “NL4-3”; format: functional, organism-based; settings: Human immunodeficiency virus 1, TZM-bl; procedure, shortened: as §2
[4] = tested on: Human immunodeficiency virus 1; experiment: as §1, with “drug-resistant” for “wild-type”, “harboring protease L10F/L33F/M46I/I47V/I50V/F53L/L63P/A71V/L76S/V82I/I85V/L89I mutant” for “NL4-3”; format: functional, organism-based; settings: Human immunodeficiency virus 1, TZM-bl
[5] = tested on: Human immunodeficiency virus 1; experiment: as §1, with “drug-resistant” for “wild-type”, “harboring protease L10F/V11I/I13V/V32I/L33F/K43T/M46L/I54L/A71V/V82I/I84V/L89M/T91S/Q92R mutant” for “NL4-3”; format: functional, organism-based; settings: Human immunodeficiency virus 1, TZM-bl; procedure, shortened: as §2
[6] = tested on: Human immunodeficiency virus 1; experiment: as §1, with “drug-resistant” for “wild-type”, “harboring protease L10F/I15V/M46I/I47V/I50V/F53L/A71V/V82I/I84V/L89T mutant” for “NL4-3”; format: functional, organism-based; settings: Human immunodeficiency virus 1, TZM-bl; procedure, shortened: as §2
[7] = tested on: Human immunodeficiency virus 1; experiment: as §1, with “drug-resistant” for “wild-type”, “harboring protease L10F/I13V/L33F/K45R/M46I/I47V/I50V/F53L/I54L/I66F/A71V/T74A/L76S/V82I mutant” for “NL4-3”; format: functional, organism-based; settings: Human immunodeficiency virus 1, TZM-bl; procedure, shortened: as §2
[8] = tested on: Human immunodeficiency virus 1; experiment: Antiviral activity against DRV-resistant HIV-1 infected in human TZM-bl cells using virus particles harvested from 24 hrs drug-treated human CEM cells infected with virus assessed as reduction in viral infection measured after 48 hrs in TZM-bl cells by Firefly luciferase based assay; format: functional, organism-based; settings: Human immunodeficiency virus 1, TZM-bl; procedure, shortened: as §2
[9] = tested on: Human immunodeficiency virus 1; experiment: Selectivity ratio of EC50 for drug-resistant HIV-1 harboring Gag mutation/protease I13V/G16E/V32I/L33F/K45I/M46I/A71V/L76V/V82F/I84V mutant infected in human TZM-bl cells to EC50 for wild-type HIV-1 NL4-3 infected in human TZM-bl cells; format: functional
[10] = tested on: Human immunodeficiency virus 1; experiment: Selectivity ratio of EC50 for drug-resistant HIV-1 harboring RT mutation/protease I13V/G16E/V32I/L33F/K45I/M46I/A71V/L76V/V82F/I84V mutant infected in human TZM-bl cells to EC50 for wild-type HIV-1 NL4-3 infected in human TZM-bl cells; format: functional
[11] = tested on: Human immunodeficiency virus 1; experiment: Selectivity ratio of EC50 for drug-resistant HIV-1 harboring protease L10F/L33F/M46I/I47V/I50V/F53L/L63P/A71V/L76S/V82I/I85V/L89I mutant infected in human TZM-bl cells to EC50 for wild-type HIV-1 NL4-3 infected in human TZM-bl cells; format: functional
[12] = tested on: Human immunodeficiency virus 1; experiment: Selectivity ratio of EC50 for drug-resistant HIV-1 harboring protease L10F/V11I/I13V/V32I/L33F/K43T/M46L/I54L/A71V/V82I/I84V/L89M/T91S/Q92R mutant infected in human TZM-bl cells to EC50 for wild-type HIV-1 NL4-3 infected in human TZM-bl cells; format: functional
[13] = tested on: Human immunodeficiency virus 1; experiment: Selectivity ratio of EC50 for drug-resistant HIV-1 harboring protease L10F/I15V/M46I/I47V/I50V/F53L/A71V/V82I/I84V/L89T mutant infected in human TZM-bl cells to EC50 for wild-type HIV-1 NL4-3 infected in human TZM-bl cells; format: functional
[14] = tested on: Human immunodeficiency virus 1; experiment: Selectivity ratio of EC50 for drug-resistant HIV-1 harboring protease L10F/I13V/L33F/K45R/M46I/I47V/I50V/F53L/I54L/I66F/A71V/T74A/L76S/V82I mutant infected in human TZM-bl cells to EC50 for wild-type HIV-1 NL4-3 infected in human TZM-bl cells; format: functional
[15] = tested on: Human immunodeficiency virus 1; experiment: Selectivity ratio of EC50 for DRV-resistant HIV-1 infected in human TZM-bl cells to EC50 for wild-type HIV-1 NL4-3 infected in human TZM-bl cells; format: functional

SMILES: CCC(CC)CN(C[C@@H](O)[C@H](Cc1ccccc1)NC(=O)O[C@H]1CO[C@H]2OCC[C@H]21)S(=O)(=O)c1ccc(OC)cc1
- EC50 [1]: 0.003 µM
- EC50 [2]: 0.14 µM
- EC50 [3]: 0.25 µM
- EC50 [4]: 0.8 µM
- EC50 [5]: 5.38 µM
- EC50 [6]: 21.8 µM
- EC50 [7]: 16.7 µM
- EC50 [8]: 1.6 µM
- Ratio EC50 [9]: 47
- Ratio EC50 [10]: 83
- Ratio EC50 [11]: 267
- Ratio EC50 [12]: 1793
- Ratio EC50 [13]: 7267
- Ratio EC50 [14]: 5567
- Ratio EC50 [15]: 533

Reference: ChEMBL document CHEMBL5620363, “HIV-1 protease inhibitors with a P1 phosphonate modification maintain potency against drug-resistant variants by increased interactions with flap residues” (Eur J Med Chem, 2023)
